Data: ChEMBL document CHEMBL1153088, “Discovery of benzo[g]indol-3-carboxylates as potent inhibitors of microsomal prostaglandin E(2) synthase-1” (Bioorg Med Chem, 2009)
The source made the active and inactive calls. The calls are words filed in the database; no cut-off is given here.

Key:
[1] = target: T1, Prostaglandin G/H synthase 1 (Ovis aries) (UniProt P05979); assay: Inhibition of ovine COX1 assessed as residual enzyme activity at 10 uM relative to untreated control
T1 sequence (whole entry): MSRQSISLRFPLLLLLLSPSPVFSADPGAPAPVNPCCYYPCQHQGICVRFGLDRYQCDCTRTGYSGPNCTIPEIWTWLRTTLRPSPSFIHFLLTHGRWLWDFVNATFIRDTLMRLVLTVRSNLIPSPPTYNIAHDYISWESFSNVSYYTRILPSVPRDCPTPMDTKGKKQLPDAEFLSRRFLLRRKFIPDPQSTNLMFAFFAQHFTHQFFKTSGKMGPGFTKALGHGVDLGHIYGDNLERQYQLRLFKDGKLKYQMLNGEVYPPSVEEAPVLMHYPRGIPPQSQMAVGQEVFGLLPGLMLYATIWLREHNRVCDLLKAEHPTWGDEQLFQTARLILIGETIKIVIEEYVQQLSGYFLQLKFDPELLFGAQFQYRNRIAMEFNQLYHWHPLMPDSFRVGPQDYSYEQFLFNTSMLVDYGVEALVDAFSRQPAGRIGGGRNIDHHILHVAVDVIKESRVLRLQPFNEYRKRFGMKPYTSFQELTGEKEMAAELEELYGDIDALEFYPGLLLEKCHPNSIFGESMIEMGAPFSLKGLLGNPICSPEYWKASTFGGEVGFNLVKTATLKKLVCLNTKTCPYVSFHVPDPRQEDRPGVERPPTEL
Method in brief: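 Purified ovine COX-1 (50 units) in 1 ml of 100 mM Tris pH 8 containing 5 mM glutathione, 5 µM hemoglobin and 100 µM EDTA was preincubated with compound for 5 min at 4 °C and prewarmed 60 s at 37 °C. The reaction was started with 5 µM AA and run 5 min at 37 °C, and 12-HHT was analysed by HPLC.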

[2] = target: T2, Prostaglandin E synthase (Homo sapiens) (UniProt O14684); assay: Inhibition of mPGES1 in IL1-beta induced human A549 cell microsomal membrane at 10 uM assessed as enzyme residual activity by PGE2 formation assay relative to untreated control; assay type: microsomes; settings: Microsome
T2 sequence (whole entry): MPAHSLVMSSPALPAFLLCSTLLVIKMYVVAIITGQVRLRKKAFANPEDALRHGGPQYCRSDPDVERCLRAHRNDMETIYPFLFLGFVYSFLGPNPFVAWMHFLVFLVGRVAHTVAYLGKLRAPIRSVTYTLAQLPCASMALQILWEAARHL
Method in brief: (§1)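 Microsomes from A549 cells treated with IL-1β (1 ng/ml, 72 h) were used at 50 µg/ml in 0.1 M potassium phosphate pH 7.4 with 2.5 mM glutathione. Compound (DMSO 1% final) was preincubated 15 min at 4 °C, then PGH2 was added (20 µM final) for 1 min at 4 °C.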

A549 = assay: Toxicity in human A549 cells assessed as reduction of cell viability by MTT assay; assay type: cell-based
Method in brief: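 A549 cells (4×10^4 per 100 µl) were plated for 16 h, then exposed to compounds at 30 µM (DMSO ≤0.3%) for 5 h. MTT was added for 4 h, formazan was solubilized in 10% SDS/20 mM HCl, and absorbance at 595 nm was read relative to vehicle-treated cells.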

[3] = target: T2, Prostaglandin E synthase (Homo sapiens); assay: Inhibition of mPGES1 in IL1-beta induced human A549 cells assessed as PGE2 production at 30 uM preincubated for 10 mins; assay type: cell-based; parameters: scale not given: the % may be the effect or the level left
Method in brief: (§2)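 Intact IL-1β-induced A549 cells (4×10^6/ml PBS, 1 mM CaCl2) were preincubated with compound (DMSO ≤0.3%) for 10 min at 37 °C. [3H]PGE2 was separated by RP-18 SPE/HPLC and counted by liquid scintillation.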

[4] = target: Prostaglandin G/H synthase 1 (Homo sapiens) (UniProt P23219); assay: Inhibition of COX1 in platelets assessed as inhibition of 12-HHT formation at 10 uM by RP-HPLC
Chain of Prostaglandin G/H synthase 1 (Homo sapiens) (P23219 whole entry): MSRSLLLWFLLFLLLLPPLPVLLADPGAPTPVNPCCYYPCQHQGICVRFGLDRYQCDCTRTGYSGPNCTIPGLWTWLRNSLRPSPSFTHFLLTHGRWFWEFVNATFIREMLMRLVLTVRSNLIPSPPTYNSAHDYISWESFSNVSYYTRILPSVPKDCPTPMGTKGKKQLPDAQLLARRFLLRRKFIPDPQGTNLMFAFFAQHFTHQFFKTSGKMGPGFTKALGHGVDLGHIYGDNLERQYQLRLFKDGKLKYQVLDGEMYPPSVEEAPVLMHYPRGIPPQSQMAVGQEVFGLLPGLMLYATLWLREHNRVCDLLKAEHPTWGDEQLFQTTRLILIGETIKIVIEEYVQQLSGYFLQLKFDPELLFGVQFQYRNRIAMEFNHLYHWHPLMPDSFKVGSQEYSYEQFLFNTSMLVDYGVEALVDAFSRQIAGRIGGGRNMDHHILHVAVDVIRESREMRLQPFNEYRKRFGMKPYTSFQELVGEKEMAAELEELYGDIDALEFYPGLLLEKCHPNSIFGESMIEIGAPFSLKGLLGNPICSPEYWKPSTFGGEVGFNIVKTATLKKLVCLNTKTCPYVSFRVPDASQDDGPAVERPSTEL
Method in brief: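 Freshly isolated human platelets (10^8/ml PBS with 1 mM CaCl2) were preincubated with compound (DMSO ≤0.3%), then stimulated with 5 µM AA for 5 min at 37 °C. 12-HHT was extracted and quantified by RP-HPLC. Mean ± SE, n=3–5.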

Prostaglandin E synthase [5] = target: T3, Prostaglandin E synthase (Homo sapiens, UniProt O14684); assay: Inhibition of mPGES1 in IL1-beta induced human A549 cell microsomal membrane assessed as blockade of conversion of PGH2 to PGE2; assay type: microsomes, Microsome; method in brief: as §1
T3 sequence (O14684 whole entry): T2 sequence (whole entry)

Prostaglandin E synthase [6] = target: T3, Prostaglandin E synthase; assay: Inhibition of mPGES1 in IL1-beta induced human A549 cells assessed as PGE2 production preincubated for 10 mins; assay type: cell-based
Method in brief: as §2, with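 “°C. They were then stimulated with 2.5 µM A23187 plus 1 µM AA and [3H]AA (18.4 kBq) for 15 min, and the reaction was stopped on ice.” for “°C.”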

[7] = target: T4, Prostaglandin G/H synthase 2 (Homo sapiens) (UniProt P35354); assay: Inhibition of COX2 in IL1-beta induced human A549 cells assessed as 6-keto-PGF1-alpha formation up to 30 uM preincubated for 15 mins by ELISA; assay type: cell-based
T4 sequence (whole entry): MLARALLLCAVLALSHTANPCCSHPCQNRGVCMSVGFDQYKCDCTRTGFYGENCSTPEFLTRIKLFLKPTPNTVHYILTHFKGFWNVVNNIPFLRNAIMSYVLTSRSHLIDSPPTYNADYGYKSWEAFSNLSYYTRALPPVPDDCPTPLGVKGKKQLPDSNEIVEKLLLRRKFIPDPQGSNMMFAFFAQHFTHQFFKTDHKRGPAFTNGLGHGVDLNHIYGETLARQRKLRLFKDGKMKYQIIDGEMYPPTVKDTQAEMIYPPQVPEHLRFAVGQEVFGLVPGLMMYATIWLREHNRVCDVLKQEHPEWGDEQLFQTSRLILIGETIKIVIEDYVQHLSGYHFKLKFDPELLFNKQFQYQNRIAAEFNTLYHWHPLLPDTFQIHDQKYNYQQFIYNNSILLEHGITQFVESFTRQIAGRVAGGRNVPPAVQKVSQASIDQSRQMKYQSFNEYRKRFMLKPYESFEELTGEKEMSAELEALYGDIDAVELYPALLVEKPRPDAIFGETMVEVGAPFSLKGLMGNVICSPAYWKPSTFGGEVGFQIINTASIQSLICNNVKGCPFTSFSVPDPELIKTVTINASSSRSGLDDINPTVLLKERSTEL
Method in brief: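 A549 cells were induced with IL-1β (1 ng/ml, 72 h, 2% FCS). Cells at 5×10^6 per ml PBS with 1 mM CaCl2 were preincubated 15 min at 37 °C, then given 30 µM AA for 15 min at 37 °C, and the reaction was stopped on ice. Released 6-keto PGF1α was measured by monoclonal-antibody ELISA with β-galactosidase tracer read at 550 nm.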

Rattus norvegicus [8] = assay: Antiinflammatory activity in Wistar Han rat assessed as LTB4 level at 4 mg/kg, ip administered 30 mins before carrageenan challenge (reference value: 1.17 +/- 0.21 ng); assay type: functional; settings: route intraperitoneal
Mus musculus [9] = assay: Antiinflammatory activity in CD1 mouse assessed as inhibition of carrageenan-induced paw edema at 0.25 mg/kg, ip administered 30 mins before carrageenan challenge relative to untreated control; assay type: functional; settings: route intraperitoneal
Method in brief: (§3)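 Male adult CD1 mice, n=10 per group, given the compound ip (vehicle 2% DMSO) 30 min before subplantar 1% λ-carrageenan in saline (0.05 ml). Paw volume was measured double blind by hydroplethysmometer just before injection and at 2, 4 and 6 h. Inhibition was taken at the 4 h reading versus vehicle.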

Rattus norvegicus [10] = assay: Antiinflammatory activity in Wistar Han rat assessed as reduction in inflammatory cell numbers at 4 mg/kg, ip administered 30 mins before carrageenan challenge; assay type: functional, organism-based; parameters: dose 4 mg/kg
Mus musculus [11] = assay: Antiinflammatory activity in CD1 mouse assessed as inhibition of carrageenan-induced paw edema at 4 mg/kg, ip administered 30 mins before carrageenan challenge relative to untreated control; assay type: functional; settings: route intraperitoneal; method in brief: as §3
Mus musculus [12] = assay: Antiinflammatory activity in CD1 mouse assessed as inhibition of carrageenan-induced paw edema at 1 mg/kg, ip administered 30 mins before carrageenan challenge relative to untreated control; assay type: functional; settings: route intraperitoneal; method in brief: as §3
Rattus norvegicus [13] = assay: Antiinflammatory activity in Wistar Han rat assessed as PGE2 level at 4 mg/kg, ip administered 30 mins before carrageenan challenge (reference value: 2.79 +/-0.39 ng); assay type: functional; settings: route intraperitoneal
Rattus norvegicus [14] = assay: Antiinflammatory activity in Wistar Han rat assessed as reduction in exudate volume at 4 mg/kg, ip administered 30 mins before carrageenan challenge; assay type: functional, organism-based; parameters: dose 4 mg/kg
Rattus norvegicus [15] = assay: Antiinflammatory activity in Wistar Han rat assessed as 6-Keto PGF1alpha level at 4 mg/kg, ip administered 30 mins before carrageenan challenge (reference value: 3.00 +/- 1.02 ng); assay type: functional; settings: route intraperitoneal
Rattus norvegicus [16] = assay: Antiinflammatory activity in Wistar Han rat assessed as reduction in exudate volume at 5 mg/kg, ip administered 30 mins before carrageenan challenge; assay type: functional, organism-based; parameters: dose 5 mg/kg
Mus musculus [17] = assay: Antiinflammatory activity in CD1 mouse assessed as inhibition of carrageenan-induced paw edema at 5 mg/kg, ip administered 30 mins before carrageenan challenge relative to untreated control; assay type: functional; settings: route intraperitoneal; method in brief: as §3
Rattus norvegicus [18] = assay: Antiinflammatory activity in Wistar Han rat assessed as reduction in inflammatory cell numbers at 5 mg/kg, ip administered 30 mins before carrageenan challenge; assay type: functional, organism-based; parameters: dose 5 mg/kg
[19] = target: T2, Prostaglandin E synthase (Homo sapiens); settings: A549, Microsome, 0.3 uM
[20] = target: T2, Prostaglandin E synthase (Homo sapiens); settings: A549, Microsome, 30 uM
[21] = target: T2, Prostaglandin E synthase (Homo sapiens); settings: A549, Microsome, 3 uM
[22] = target: T2, Prostaglandin E synthase (Homo sapiens); settings: A549, Microsome, 3 uM; remark: listed apart in the source

With `CCOC(=O)c1c(Cc2cccc(Cl)c2)[nH]c2c1cc(O)c1cc(OC)c(OC)cc12` the inhibition [1] was “inactive”.

For `CCOC(=O)c1c(CCc2cccc(Cl)c2)[nH]c2c1cc(O)c1ccccc12`, the Activity [2] was 57%.

With `CCOC(=O)c1c(Nc2cccc(Cl)c2)[nH]c2c1cc(O)c1ccccc12` the Activity (A549) was “Non-toxic”, the Activity [3] was 35% and the inhibition [1] was “inactive”. The Activity [2] was 13%, the inhibition [4] was 31% and the IC50 (Prostaglandin E synthase [5]) was 1.6 µM. The IC50 (Prostaglandin E synthase [6]; a549) was “Dose-dependent effect”, the IC50 (Prostaglandin E synthase [6]; read-out: IC50) was 7.9 µM and the inhibition [7] was “inactive”.

In the case of `CCOC(=O)c1c(Cc2cccc(Br)c2)[nH]c2c1cc(O)c1ccccc12`, the Activity [1] is reported as 82%.

With `CCOC(=O)c1c(Cc2cccc(Cl)c2)[nH]c2c1cc(O)c1ccccc12` the Activity (Rattus norvegicus [8]) was 0.6 ng, the Activity (A549) was “Non-toxic” and the Activity [1] was 12%. The inhibition in vivo at 0.25 mg/kg (Mus musculus [9]) was 37%, the inhibition [4] was 43% and the inhibition (Rattus norvegicus [10]) was “Active”. For the same molecule, the inhibition in vivo at 4 mg/kg (Mus musculus [11]) was 61%, the inhibition in vivo at 1 mg/kg (Mus musculus [12]) was 53% and the inhibition [7] was “inactive”. The Activity (Rattus norvegicus [13]) was 1.3 ng, the inhibition (Rattus norvegicus [14]) was “Active” and the Activity (Rattus norvegicus [15]) was 2.02 ng.

In the case of `COc1ccc2c(c1)c(CC(=O)O)c(C)n2C(=O)c1ccc(Cl)cc1` [INDOMETHACIN], the inhibition (Rattus norvegicus [16]) is reported as “Active”, the inhibition in vivo at 5 mg/kg (Mus musculus [17]) is reported as 57% and the inhibition (Rattus norvegicus [18]) is reported as “Active”.

For `CCOC(=O)c1c(Cc2cccc(Cl)c2)n(-c2ccc(-c3ccccc3)cc2)c2ccc(O)cc12`, the inhibition [1] was “inactive”, the Activity [2] was 25% and the IC50 (Prostaglandin E synthase [5]) was 3.1 µM.

For `CC(C)c1ccc2c(c1)c(SC(C)(C)C)c(CC(C)(C)C(=O)O)n2Cc1ccc(Cl)cc1`, the Activity [3] was 37%, the inhibition [19] was “inactive” and the Activity [1] was 42%. For the same molecule, the inhibition [20] was 82%, the inhibition [21] was “Active” and the inhibition [22] was “Active”.

`CCOC(=O)c1c(Cc2cccc(F)c2)[nH]c2c1cc(O)c1ccccc12` was tested, and the inhibition [1] was “inactive”, the Activity [2] was 5% and the IC50 (Prostaglandin E synthase [5]) was 0.5 µM.
